From ChEMBL document CHEMBL1250451, “Mechanistic insights into a Ca2+-dependent family of alpha-mannosidases in a human gut symbiont” (Nat Chem Biol, 2010)

What was measured:
Type in all cases: protein assay
[1] = target: T1, Alpha-1,2-mannosidase (BT_2199) (Bacteroides thetaiotaomicron, UniProt Q8A5N9); experiment: Inhibition of Bacteroides thetaiotaomicron GH92 alpha-mannosidase 2199 assessed as reduction of mannose release using 4NP-mannopyranoside substrate
T1 sequence (Q8A5N9 whole entry): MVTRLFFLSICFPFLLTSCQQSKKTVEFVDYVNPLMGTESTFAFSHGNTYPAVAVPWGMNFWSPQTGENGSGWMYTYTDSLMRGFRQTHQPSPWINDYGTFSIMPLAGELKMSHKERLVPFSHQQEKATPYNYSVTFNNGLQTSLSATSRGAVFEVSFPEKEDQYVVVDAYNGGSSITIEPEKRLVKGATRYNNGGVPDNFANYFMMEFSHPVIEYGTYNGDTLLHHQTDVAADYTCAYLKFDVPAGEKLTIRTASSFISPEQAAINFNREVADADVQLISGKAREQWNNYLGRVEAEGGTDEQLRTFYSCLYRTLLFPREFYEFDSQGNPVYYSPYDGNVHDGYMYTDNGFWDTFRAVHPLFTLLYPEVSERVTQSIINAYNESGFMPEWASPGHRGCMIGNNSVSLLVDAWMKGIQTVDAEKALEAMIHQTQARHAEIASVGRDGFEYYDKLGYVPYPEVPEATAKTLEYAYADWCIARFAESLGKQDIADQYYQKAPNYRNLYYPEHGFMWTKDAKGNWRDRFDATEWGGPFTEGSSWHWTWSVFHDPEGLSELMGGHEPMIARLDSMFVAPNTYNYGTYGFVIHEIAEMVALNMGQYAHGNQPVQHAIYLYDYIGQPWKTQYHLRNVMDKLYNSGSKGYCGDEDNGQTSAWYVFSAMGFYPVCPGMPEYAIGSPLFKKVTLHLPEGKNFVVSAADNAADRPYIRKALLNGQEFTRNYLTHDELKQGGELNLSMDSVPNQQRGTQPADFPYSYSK
Method in brief: (§1)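 Recombinant enzymes expressed in E. coli. Bt3990 was purified by IMAC, anion exchange and size exclusion; Bt2199 by IMAC only. Ki was measured with at least five inhibitor concentrations at a substrate concentration ≪ Km for each enzyme. Ki was taken as the x-axis intercept of a plot of […] against inhibitor concentration.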

[2] = target: Alpha-1,2-mannosidase (BT_3990) (Bacteroides thetaiotaomicron, UniProt Q8A0N1); experiment: Inhibition of Bacteroides thetaiotaomicron GH92 alpha-mannosidase 3990 assessed as reduction of mannose release using 4NP-mannopyranoside substrate; method in brief: as §1
[3] = target: Alpha-1,2-mannosidase family protein (BT_1032) (Bacteroides thetaiotaomicron, UniProt Q8A8Y5); experiment: Inhibition of Bacteroides thetaiotaomicron GH92 alpha-mannosidase 1032 assessed as reduction of mannose release using 4NP-mannopyranoside substrate
Method in brief: (§2)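 Recombinant His-tagged GH92 enzymes were expressed in E. coli Tuner or B834 and purified by IMAC. Mannose release was measured at 37 °C in 100 mM MOPS, pH 7.0, with 2 mM CaCl2. The read-out was a coupled-enzyme mannose detection system with ATP and NADP+ at 1 mM, following NADPH at 340 nm. At least five inhibitor concentrations were tested, with substrate ≪ Km. Ki was taken from the x-intercept of […] versus inhibitor concentration.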

[4] = target: Alpha-1,2-mannosidase (BT_1878) (Bacteroides thetaiotaomicron, UniProt Q8A6K3); experiment: Inhibition of Bacteroides thetaiotaomicron GH92 alpha-mannosidase 1878 assessed as reduction of mannose release using 4NP-mannopyranoside substrate; method in brief: as §2
[5] = target: Alpha-1,2-mannosidase (BT_2948) (Bacteroides thetaiotaomicron, UniProt Q8A3K6); experiment: Inhibition of Bacteroides thetaiotaomicron GH92 alpha-mannosidase 2948 assessed as reduction of mannose release using 4NP-mannopyranoside substrate; method in brief: as §2
[6] = target: Alpha-1,2-mannosidase, putative (BT_3130) (Bacteroides thetaiotaomicron, UniProt Q8A325); experiment: Inhibition of Bacteroides thetaiotaomicron GH92 alpha-mannosidase 3130 assessed as reduction of mannose release using 4NP-mannopyranoside substrate; method in brief: as §2
[7] = target: Alpha-1,2-mannosidase (BT_3784) (Bacteroides thetaiotaomicron, UniProt Q8A182); experiment: Inhibition of Bacteroides thetaiotaomicron GH92 alpha-mannosidase 3784 assessed as reduction of mannose release using 4NP-mannopyranoside substrate; method in brief: as §2
[8] = target: Alpha-1,2-mannosidase (BT_3858) (Bacteroides thetaiotaomicron, UniProt Q8A113); experiment: Inhibition of Bacteroides thetaiotaomicron GH92 alpha-mannosidase 3858 assessed as reduction of mannose release using 4NP-mannopyranoside substrate; method in brief: as §2
[9] = target: Glycoside hydrolase family 92 (BT_3962) (Bacteroides thetaiotaomicron, UniProt Q8A0Q9); experiment: Inhibition of Bacteroides thetaiotaomicron GH92 alpha-mannosidase 3962 assessed as reduction of mannose release using 4NP-mannopyranoside substrate; method in brief: as §2
[10] = target: Glycoside hydrolase family 92 (BT_3963) (Bacteroides thetaiotaomicron, UniProt Q8A0Q8); experiment: Inhibition of Bacteroides thetaiotaomicron GH92 alpha-mannosidase 3963 assessed as reduction of mannose release using 4NP-mannopyranoside substrate; method in brief: as §2
[11] = target: Alpha-1,2-mannosidase (BT_3965) (Bacteroides thetaiotaomicron, UniProt Q8A0Q6); experiment: Inhibition of Bacteroides thetaiotaomicron GH92 alpha-mannosidase 3965 assessed as reduction of mannose release using 4NP-mannopyranoside substrate; method in brief: as §2
[12] = target: Alpha-1,2-mannosidase (BT_3991) (Bacteroides thetaiotaomicron, UniProt Q8A0N0); experiment: Inhibition of Bacteroides thetaiotaomicron GH92 alpha-mannosidase 3991 assessed as reduction of mannose release using 4NP-mannopyranoside substrate; method in brief: as §2
[13] = target: Alpha-1,2-mannosidase (BT_3994) (Bacteroides thetaiotaomicron, UniProt Q8A0M7); experiment: Inhibition of Bacteroides thetaiotaomicron GH92 alpha-mannosidase 3994 assessed as reduction of mannose release using 4NP-mannopyranoside substrate; method in brief: as §2
[14] = target: Alpha-1,2-mannosidase, putative (BT_4073) (Bacteroides thetaiotaomicron, UniProt Q8A0E8); experiment: Inhibition of Bacteroides thetaiotaomicron GH92 alpha-mannosidase 4073 assessed as reduction of mannose release using 4NP-mannopyranoside substrate; method in brief: as §2
[15] = target: Alpha-1,2-mannosidase (BT_4092) (Bacteroides thetaiotaomicron, UniProt Q8A0C9); experiment: Inhibition of Bacteroides thetaiotaomicron GH92 alpha-mannosidase 4092 assessed as reduction of mannose release using 4NP-mannopyranoside substrate; method in brief: as §2
[16] = target: Alpha-1,2-mannosidase family protein (BT_4093) (Bacteroides thetaiotaomicron, UniProt Q8A0C8); experiment: Inhibition of Bacteroides thetaiotaomicron GH92 alpha-mannosidase 4093 assessed as reduction of mannose release using 4NP-mannopyranoside substrate; method in brief: as §2

Chain of Alpha-1,2-mannosidase (BT_3784) (Q8A182 whole entry, change not shown): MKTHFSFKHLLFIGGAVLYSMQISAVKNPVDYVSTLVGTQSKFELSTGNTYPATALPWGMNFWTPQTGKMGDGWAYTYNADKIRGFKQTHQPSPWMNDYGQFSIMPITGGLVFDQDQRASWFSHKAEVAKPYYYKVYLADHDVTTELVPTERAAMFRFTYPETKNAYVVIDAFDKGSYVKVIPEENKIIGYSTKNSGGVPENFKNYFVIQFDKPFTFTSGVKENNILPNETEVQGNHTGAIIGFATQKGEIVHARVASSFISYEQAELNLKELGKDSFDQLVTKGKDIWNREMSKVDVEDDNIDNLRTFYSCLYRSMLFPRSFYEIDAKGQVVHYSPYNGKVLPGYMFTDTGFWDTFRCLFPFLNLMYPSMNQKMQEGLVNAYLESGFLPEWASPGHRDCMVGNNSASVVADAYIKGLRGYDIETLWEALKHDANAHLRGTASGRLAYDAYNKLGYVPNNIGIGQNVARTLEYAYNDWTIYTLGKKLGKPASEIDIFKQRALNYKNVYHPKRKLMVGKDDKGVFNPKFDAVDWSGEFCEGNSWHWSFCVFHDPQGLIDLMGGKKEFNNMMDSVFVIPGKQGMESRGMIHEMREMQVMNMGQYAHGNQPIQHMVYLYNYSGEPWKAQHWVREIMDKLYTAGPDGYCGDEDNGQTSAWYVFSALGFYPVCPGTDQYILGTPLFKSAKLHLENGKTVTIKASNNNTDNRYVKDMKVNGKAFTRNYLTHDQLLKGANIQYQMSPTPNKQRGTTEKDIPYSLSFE
Chain of Alpha-1,2-mannosidase (BT_3990) (Q8A0N1 whole entry, change not shown): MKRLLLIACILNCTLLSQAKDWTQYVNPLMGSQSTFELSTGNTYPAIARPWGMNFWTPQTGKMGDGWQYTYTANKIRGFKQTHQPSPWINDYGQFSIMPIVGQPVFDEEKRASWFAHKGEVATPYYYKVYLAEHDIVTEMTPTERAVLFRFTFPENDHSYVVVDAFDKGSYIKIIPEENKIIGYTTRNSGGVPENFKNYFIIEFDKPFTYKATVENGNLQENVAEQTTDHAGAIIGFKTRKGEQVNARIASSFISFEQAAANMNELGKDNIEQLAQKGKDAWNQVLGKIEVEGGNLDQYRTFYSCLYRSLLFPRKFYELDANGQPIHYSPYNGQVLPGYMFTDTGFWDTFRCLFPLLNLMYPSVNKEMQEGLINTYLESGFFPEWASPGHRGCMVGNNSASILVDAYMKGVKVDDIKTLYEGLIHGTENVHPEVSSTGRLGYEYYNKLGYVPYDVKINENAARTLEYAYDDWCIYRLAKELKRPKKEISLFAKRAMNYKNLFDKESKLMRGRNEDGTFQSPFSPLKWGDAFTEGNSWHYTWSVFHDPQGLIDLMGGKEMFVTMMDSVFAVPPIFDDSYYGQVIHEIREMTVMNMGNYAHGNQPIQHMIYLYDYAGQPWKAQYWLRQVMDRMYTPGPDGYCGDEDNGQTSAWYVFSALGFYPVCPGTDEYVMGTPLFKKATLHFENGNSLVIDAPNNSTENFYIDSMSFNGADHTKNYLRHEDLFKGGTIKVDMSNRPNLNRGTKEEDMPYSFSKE
Chain of Alpha-1,2-mannosidase (BT_4092) (Q8A0C9 whole entry, change not shown): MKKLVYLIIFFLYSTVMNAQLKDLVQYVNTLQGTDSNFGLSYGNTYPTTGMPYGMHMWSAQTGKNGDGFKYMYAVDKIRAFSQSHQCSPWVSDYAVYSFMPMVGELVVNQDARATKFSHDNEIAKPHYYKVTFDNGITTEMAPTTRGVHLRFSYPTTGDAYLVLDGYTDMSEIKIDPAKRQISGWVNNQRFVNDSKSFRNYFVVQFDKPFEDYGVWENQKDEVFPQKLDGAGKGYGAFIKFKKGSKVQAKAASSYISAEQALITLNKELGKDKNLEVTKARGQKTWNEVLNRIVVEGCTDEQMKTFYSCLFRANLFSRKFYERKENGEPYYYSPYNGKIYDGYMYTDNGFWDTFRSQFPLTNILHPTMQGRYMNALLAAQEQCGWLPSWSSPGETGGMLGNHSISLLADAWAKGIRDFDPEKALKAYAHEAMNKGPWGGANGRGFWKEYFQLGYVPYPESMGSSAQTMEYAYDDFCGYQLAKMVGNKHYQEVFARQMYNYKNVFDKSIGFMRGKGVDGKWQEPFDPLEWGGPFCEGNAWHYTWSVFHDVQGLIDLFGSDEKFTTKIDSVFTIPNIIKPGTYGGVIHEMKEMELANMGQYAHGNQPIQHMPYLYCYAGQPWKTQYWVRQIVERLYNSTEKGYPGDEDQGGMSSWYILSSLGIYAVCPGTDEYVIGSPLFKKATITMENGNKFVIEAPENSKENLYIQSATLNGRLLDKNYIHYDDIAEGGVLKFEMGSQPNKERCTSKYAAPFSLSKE
Chain of Alpha-1,2-mannosidase (BT_3965) (Q8A0Q6 whole entry, change not shown): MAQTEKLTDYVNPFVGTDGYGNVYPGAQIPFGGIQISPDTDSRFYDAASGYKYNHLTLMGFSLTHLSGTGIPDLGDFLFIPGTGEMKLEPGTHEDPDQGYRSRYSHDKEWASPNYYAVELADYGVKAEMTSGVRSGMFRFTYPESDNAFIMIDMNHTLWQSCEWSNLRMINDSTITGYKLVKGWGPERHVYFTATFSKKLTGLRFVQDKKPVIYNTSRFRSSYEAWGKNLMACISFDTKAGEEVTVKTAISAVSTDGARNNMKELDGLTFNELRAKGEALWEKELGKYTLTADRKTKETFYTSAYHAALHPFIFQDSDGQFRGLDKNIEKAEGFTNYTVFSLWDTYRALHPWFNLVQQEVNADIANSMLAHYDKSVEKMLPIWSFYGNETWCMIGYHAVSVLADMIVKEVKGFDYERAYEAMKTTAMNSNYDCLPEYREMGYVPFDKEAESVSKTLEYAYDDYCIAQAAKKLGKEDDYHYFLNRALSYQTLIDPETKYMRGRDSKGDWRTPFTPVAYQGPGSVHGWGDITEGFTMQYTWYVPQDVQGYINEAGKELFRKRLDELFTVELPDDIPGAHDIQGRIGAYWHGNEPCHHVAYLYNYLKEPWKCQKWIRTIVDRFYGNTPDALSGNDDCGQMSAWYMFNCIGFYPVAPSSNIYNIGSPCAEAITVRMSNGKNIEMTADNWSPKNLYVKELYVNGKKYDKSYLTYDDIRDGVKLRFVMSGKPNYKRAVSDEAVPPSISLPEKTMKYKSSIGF
Chain of Alpha-1,2-mannosidase, putative (BT_3130) (Q8A325 whole entry, change not shown): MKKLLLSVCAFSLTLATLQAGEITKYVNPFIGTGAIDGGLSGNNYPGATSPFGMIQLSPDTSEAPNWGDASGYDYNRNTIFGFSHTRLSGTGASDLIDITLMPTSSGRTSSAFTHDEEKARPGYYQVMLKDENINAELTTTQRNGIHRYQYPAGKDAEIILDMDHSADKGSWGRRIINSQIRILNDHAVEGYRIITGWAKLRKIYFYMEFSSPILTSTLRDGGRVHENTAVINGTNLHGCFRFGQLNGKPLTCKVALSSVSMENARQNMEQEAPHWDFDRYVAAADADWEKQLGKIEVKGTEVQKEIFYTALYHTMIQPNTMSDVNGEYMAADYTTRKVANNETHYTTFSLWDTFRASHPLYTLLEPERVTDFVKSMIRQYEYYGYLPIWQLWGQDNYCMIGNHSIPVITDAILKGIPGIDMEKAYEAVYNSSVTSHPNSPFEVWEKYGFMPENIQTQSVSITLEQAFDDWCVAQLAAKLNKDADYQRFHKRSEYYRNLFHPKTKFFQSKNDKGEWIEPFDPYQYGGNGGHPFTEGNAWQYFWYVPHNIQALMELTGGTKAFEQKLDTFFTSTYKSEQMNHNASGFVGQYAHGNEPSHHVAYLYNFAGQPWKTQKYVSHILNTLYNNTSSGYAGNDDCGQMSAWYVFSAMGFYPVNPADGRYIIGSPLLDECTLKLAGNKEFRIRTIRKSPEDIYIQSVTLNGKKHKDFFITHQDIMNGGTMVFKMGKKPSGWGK
Chain of Alpha-1,2-mannosidase family protein (BT_1032) (Q8A8Y5 whole entry, change not shown): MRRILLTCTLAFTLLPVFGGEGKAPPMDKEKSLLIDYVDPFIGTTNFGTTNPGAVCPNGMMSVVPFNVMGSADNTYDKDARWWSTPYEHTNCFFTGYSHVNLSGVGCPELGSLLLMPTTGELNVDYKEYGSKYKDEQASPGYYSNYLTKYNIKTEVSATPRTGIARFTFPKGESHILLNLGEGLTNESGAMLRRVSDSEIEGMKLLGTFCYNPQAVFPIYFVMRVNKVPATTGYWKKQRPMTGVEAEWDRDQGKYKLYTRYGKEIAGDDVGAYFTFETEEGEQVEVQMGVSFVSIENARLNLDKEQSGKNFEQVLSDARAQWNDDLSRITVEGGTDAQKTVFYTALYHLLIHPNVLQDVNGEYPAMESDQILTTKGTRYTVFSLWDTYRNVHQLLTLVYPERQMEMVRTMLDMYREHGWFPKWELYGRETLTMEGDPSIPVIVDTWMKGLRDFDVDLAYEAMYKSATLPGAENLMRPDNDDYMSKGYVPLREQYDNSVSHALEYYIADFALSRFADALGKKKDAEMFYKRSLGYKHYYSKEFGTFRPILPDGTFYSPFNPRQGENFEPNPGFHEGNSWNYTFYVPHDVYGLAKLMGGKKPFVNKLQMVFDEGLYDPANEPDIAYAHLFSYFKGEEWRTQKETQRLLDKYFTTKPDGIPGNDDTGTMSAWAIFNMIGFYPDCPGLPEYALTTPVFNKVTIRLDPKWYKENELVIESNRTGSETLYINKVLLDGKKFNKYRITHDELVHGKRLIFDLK

Structure (SMILES)	Ki [1] [µM]	Ki [2] [µM]	Ki [3] [µM]	Ki [4] [µM]	Ki [5] [µM]	Ki [6] [µM]	Ki [7] [µM]	Ki [8] [µM]	Ki [9] [µM]	Ki [10] [µM]	Ki [11] [µM]	Ki [12] [µM]	Ki [13] [µM]	Ki [14] [µM]	Ki [15] [µM]	Ki [16] [µM]
OC[C@H]1NC[C@@H](O)[C@@H](O)[C@@H]1O [DEOXYMANNOJIRIMYCIN]	13000	12000														
OC[C@@H]1[C@@H](O)[C@H](O)[C@H](O)c2nccn21 [MANNOIMIDAZOLE]	90		600	1800	70	1	5800	260	270	790	0.4	46	43	360	1600	860
